Data as given in ChEMBL document CHEMBL4689842, “EUbOPEN Chemogenomics Library wave 1” (2021).
Several values for one entry are separate records, joined by “and”; a condition that tells them apart may be missing. Identical values can stand only once.

System: HEK-293T
Assay: Multiplex assay against HEK293T;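 for Population Tubulin-Different-Phenotype (%): share of the cells with healthy nuclei that show this phenotype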
Format: toxicity, cell-based
Conditions: human
Method in brief: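 Cells stained live at seeding with Hoechst33342, BioTracker Green Microtubule Cytoskeleton Dye, MitoTracker Red and Annexin V Alexa Fluor 680 were imaged on a CQ1 microscope at 37°C and 5% CO2 after compound addition. Their classification by CellPathfinder machine-learning gating ran from Hoechst high-intensity objects versus normal cells, to healthy, pyknosed or fragmented nuclei among normal cells, to mitotic or apoptotic among pyknosed cells. Tubulin, mitochondrial-mass and membrane-permeability phenotypes are per cents of healthy-nucleus cells.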

[1] = 12 h, 1 µM, compound concentration 1 uM, replicate 1
[2] = 12 h, 1 µM, compound concentration 1 uM, replicate 2
[3] = 12 h, 10 µM, compound concentration 10 uM, replicate 1
[4] = 12 h, 10 µM, compound concentration 10 uM, replicate 2
[5] = 24 h, 1 µM, compound concentration 1 uM, replicate 1
[6] = 24 h, 1 µM, compound concentration 1 uM, replicate 2
[7] = 24 h, 10 µM, compound concentration 10 uM, replicate 1
[8] = 24 h, 10 µM, compound concentration 10 uM, replicate 2
[9] = 48 h, 1 µM, compound concentration 1 uM, replicate 1
[10] = 48 h, 1 µM, compound concentration 1 uM, replicate 2
[11] = 48 h, 10 µM, compound concentration 10 uM, replicate 1
[12] = 48 h, 10 µM, compound concentration 10 uM, replicate 2

Nc1c(C(=O)NCc2ccc(C(=O)NCCCC3CCCCC3)cc2)cnn1-c1ccccc1 [SR-318]
Population Apoptotic (%) [1]: 38% and 53% and 33% | Population Fragmented Nuclei (%) [1]: 11% and 10% | Population Healthy Nuclei (%) [1]: 45% and 28% and 41% | Population Hoechst High Intensity Objects (%) [1]: 13% and 14% and 11% | Population Membrane Permeable-Phenotype (%) [1]: 1% | Population Mitochondria Different-Phenotype (%) [1]: 68% and 75% and 77% | Population Mitotic Cells (%) [1]: 61% and 46% and 66% | Population Normal (%) [1]: 86% and 85% and 88% | Population Pyknosed Nuclei (%) [1]: 45% and 60% and 48% | Population Tubulin-Different-Phenotype (%) [1]: 37% and 47% and 50% | Total Cell Count [1]: 564 and 341 and 583 | Population Apoptotic (%) [2]: 8% and 14% and 10% | Population Fragmented Nuclei (%) [2]: 9% and 6% | Population Healthy Nuclei (%) [2]: 39% and 42% and 51% | Population Hoechst High Intensity Objects (%) [2]: 4% and 5% and 2% | Population Membrane Permeable-Phenotype (%) [2]: 8% and 6% and 4% | Population Mitochondria Different-Phenotype (%) [2]: 22% and 14% and 17% | Population Mitotic Cells (%) [2]: 91% and 85% and 89% | Population Normal (%) [2]: 95% and 94% and 97% | Population Pyknosed Nuclei (%) [2]: 51% and 47% and 41% | Population Tubulin-Different-Phenotype (%) [2]: 18% and 20% and 15% | Total Cell Count [2]: 208 and 203 and 249 | Population Apoptotic (%) [3]: 43% and 67% and 60% | Population Fragmented Nuclei (%) [3]: 13% and 17% and 12% | Population Healthy Nuclei (%) [3]: 21% and 14% and 18% | Population Hoechst High Intensity Objects (%) [3]: 16% and 13% and 15% | Population Membrane Permeable-Phenotype (%) [3]: 5% and 2% and 1% | Population Mitochondria Different-Phenotype (%) [3]: 97% and 100% and 94% | Population Mitotic Cells (%) [3]: 56% and 32% and 39% | Population Normal (%) [3]: 83% and 86% and 84% | Population Pyknosed Nuclei (%) [3]: 64% and 68% | Population Tubulin-Different-Phenotype (%) [3]: 90% and 89% and 92% | Total Cell Count [3]: 492 and 305 and 342 | Population Apoptotic (%) [4]: 42% and 40% and 53% | Population Fragmented Nuclei (%) [4]: 2% and 5% | Population Healthy Nuclei (%) [4]: 31% and 23% | Population Hoechst High Intensity Objects (%) [4]: 6% and 3% | Population Membrane Permeable-Phenotype (%) [4]: 7% and 4% | Population Mitochondria Different-Phenotype (%) [4]: 82% and 78% and 79% | Population Mitotic Cells (%) [4]: 57% and 59% and 46% | Population Normal (%) [4]: 93% and 96% | Population Pyknosed Nuclei (%) [4]: 66% and 62% and 70% | Population Tubulin-Different-Phenotype (%) [4]: 78% and 84% | Total Cell Count [4]: 272 and 248 and 191 | Population Apoptotic (%) [5]: 42% and 41% and 52% | Population Fragmented Nuclei (%) [5]: 12% and 10% and 16% | Population Healthy Nuclei (%) [5]: 40% and 46% and 27% | Population Hoechst High Intensity Objects (%) [5]: 15% and 12% | Population Membrane Permeable-Phenotype (%) [5]: 3% and 1% and 5% | Population Mitochondria Different-Phenotype (%) [5]: 71% and 56% and 69% | Population Mitotic Cells (%) [5]: 57% and 58% and 47% | Population Normal (%) [5]: 84% and 87% | Population Pyknosed Nuclei (%) [5]: 46% and 43% and 55% | Population Tubulin-Different-Phenotype (%) [5]: 48% and 34% and 54% | Total Cell Count [5]: 634 and 591 and 363 | Population Apoptotic (%) [6]: 11% and 13% and 5% | Population Fragmented Nuclei (%) [6]: 5% and 9% and 6% | Population Healthy Nuclei (%) [6]: 64% and 62% and 70% | Population Hoechst High Intensity Objects (%) [6]: 2% | Population Membrane Permeable-Phenotype (%) [6]: 7% | Population Mitochondria Different-Phenotype (%) [6]: 14% and 23% and 18% | Population Mitotic Cells (%) [6]: 88% and 86% and 94% | Population Normal (%) [6]: 97% | Population Pyknosed Nuclei (%) [6]: 30% and 27% and 22% | Population Tubulin-Different-Phenotype (%) [6]: 22% and 26% and 15% | Total Cell Count [6]: 245 and 241 and 330 | Population Apoptotic (%) [7]: 50% and 60% and 64% | Population Fragmented Nuclei (%) [7]: 18% and 20% | Population Healthy Nuclei (%) [7]: 22% and 16% and 17% | Population Hoechst High Intensity Objects (%) [7]: 19% and 15% and 14% | Population Membrane Permeable-Phenotype (%) [7]: 0% | Population Mitochondria Different-Phenotype (%) [7]: 98% and 97% and 96% | Population Mitotic Cells (%) [7]: 49% and 39% and 35% | Population Normal (%) [7]: 80% and 84% and 85% | Population Pyknosed Nuclei (%) [7]: 58% and 63% and 61% | Population Tubulin-Different-Phenotype (%) [7]: 94% and 86% and 90% | Total Cell Count [7]: 489 and 314 and 331 | Population Apoptotic (%) [8]: 61% and 57% and 59% | Population Fragmented Nuclei (%) [8]: 6% and 3% | Population Healthy Nuclei (%) [8]: 42% and 47% and 50% | Population Hoechst High Intensity Objects (%) [8]: 4% and 5% | Population Membrane Permeable-Phenotype (%) [8]: 3% and 1% and 2% | Population Mitochondria Different-Phenotype (%) [8]: 90% and 89% and 87% | Population Mitotic Cells (%) [8]: 38% and 42% and 40% | Population Normal (%) [8]: 95% and 94% | Population Pyknosed Nuclei (%) [8]: 50% and 49% and 46% | Population Tubulin-Different-Phenotype (%) [8]: 93% | Total Cell Count [8]: 222 and 291 and 281 | Population Apoptotic (%) [9]: 50% and 32% and 31% | Population Fragmented Nuclei (%) [9]: 17% and 13% and 15% | Population Healthy Nuclei (%) [9]: 35% and 64% and 52% | Population Hoechst High Intensity Objects (%) [9]: 15% and 9% and 12% | Population Membrane Permeable-Phenotype (%) [9]: 0% | Population Mitochondria Different-Phenotype (%) [9]: 46% and 27% and 47% | Population Mitotic Cells (%) [9]: 50% and 67% and 68% | Population Normal (%) [9]: 84% and 90% and 87% | Population Pyknosed Nuclei (%) [9]: 46% and 21% and 32% | Population Tubulin-Different-Phenotype (%) [9]: 28% and 25% and 40% | Total Cell Count [9]: 384 and 851 and 794 | Population Apoptotic (%) [10]: 20% and 10% and 15% | Population Fragmented Nuclei (%) [10]: 7% and 9% and 3% | Population Healthy Nuclei (%) [10]: 82% and 81% | Population Hoechst High Intensity Objects (%) [10]: 4% | Population Membrane Permeable-Phenotype (%) [10]: 3% and 1% | Population Mitochondria Different-Phenotype (%) [10]: 9% and 7% and 13% | Population Mitotic Cells (%) [10]: 79% and 89% and 84% | Population Normal (%) [10]: 95% | Population Pyknosed Nuclei (%) [10]: 10% and 9% and 15% | Population Tubulin-Different-Phenotype (%) [10]: 24% and 17% and 22% | Total Cell Count [10]: 386 and 610 and 321 | Population Apoptotic (%) [11]: 68% and 72% and 52% | Population Fragmented Nuclei (%) [11]: 28% and 25% | Population Healthy Nuclei (%) [11]: 22% and 19% and 26% | Population Hoechst High Intensity Objects (%) [11]: 13% and 18% and 16% | Population Membrane Permeable-Phenotype (%) [11]: 0% | Population Mitochondria Different-Phenotype (%) [11]: 98% and 96% and 95% | Population Mitotic Cells (%) [11]: 31% and 27% and 47% | Population Normal (%) [11]: 86% and 81% and 84% | Population Pyknosed Nuclei (%) [11]: 48% and 55% | Population Tubulin-Different-Phenotype (%) [11]: 98% and 94% and 82% | Total Cell Count [11]: 329 and 319 and 500 | Population Apoptotic (%) [12]: 66% | Population Fragmented Nuclei (%) [12]: 5% and 7% and 8% | Population Healthy Nuclei (%) [12]: 69% and 65% and 61% | Population Hoechst High Intensity Objects (%) [12]: 3% and 6% | Population Membrane Permeable-Phenotype (%) [12]: 2% and 1% | Population Mitochondria Different-Phenotype (%) [12]: 85% and 90% and 93% | Population Mitotic Cells (%) [12]: 33% | Population Normal (%) [12]: 96% and 93% | Population Pyknosed Nuclei (%) [12]: 25% and 26% and 30% | Population Tubulin-Different-Phenotype (%) [12]: 95% | Total Cell Count [12]: 373 and 318 and 253
